# aSyn UTR inh: MLPCN primary screen, SNCA 5' untranslated region. alpha-synuclein 5'UTR reporter, inhibitor activity. inhibition, % (tested at 7.5 µM). actives 0.82% (n = 300,000); in the data active = inhibition above about 60%; inconclusive = no clear call, values can overlap the other calls;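 also: H4 neuroglioblastoma cells stably carrying SNCA 5'UTR luciferase fusion; 0% = DMSO wells and 100% = positive control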
# Mdm2-MdmX inh: human Mdm2/MdmX binding inhibition; actives 3% (n = 330,000); SaOS-2 split-luciferase Mdm2/MdmX complementation, luminescence; O15151+Q00987; AID 485346; inhibition, % at 8 µM;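 active = inhibition of at least 50% at 8 µM in the primary screen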
# Target sequence (O15151 whole entry, looked up): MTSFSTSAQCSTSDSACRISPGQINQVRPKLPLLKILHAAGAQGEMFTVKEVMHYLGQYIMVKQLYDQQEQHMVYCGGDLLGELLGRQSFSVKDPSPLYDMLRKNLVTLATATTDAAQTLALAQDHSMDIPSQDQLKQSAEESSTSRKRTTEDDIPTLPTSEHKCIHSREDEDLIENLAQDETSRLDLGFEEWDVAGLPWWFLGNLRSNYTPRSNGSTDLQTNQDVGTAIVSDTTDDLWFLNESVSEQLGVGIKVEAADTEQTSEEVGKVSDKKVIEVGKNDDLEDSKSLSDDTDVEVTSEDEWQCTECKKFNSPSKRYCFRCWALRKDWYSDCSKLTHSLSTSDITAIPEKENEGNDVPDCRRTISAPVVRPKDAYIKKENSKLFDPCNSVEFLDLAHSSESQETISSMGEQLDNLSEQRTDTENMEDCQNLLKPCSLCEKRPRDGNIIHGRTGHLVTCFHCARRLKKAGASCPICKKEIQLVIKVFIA
# Target sequence (Q00987 whole entry, looked up): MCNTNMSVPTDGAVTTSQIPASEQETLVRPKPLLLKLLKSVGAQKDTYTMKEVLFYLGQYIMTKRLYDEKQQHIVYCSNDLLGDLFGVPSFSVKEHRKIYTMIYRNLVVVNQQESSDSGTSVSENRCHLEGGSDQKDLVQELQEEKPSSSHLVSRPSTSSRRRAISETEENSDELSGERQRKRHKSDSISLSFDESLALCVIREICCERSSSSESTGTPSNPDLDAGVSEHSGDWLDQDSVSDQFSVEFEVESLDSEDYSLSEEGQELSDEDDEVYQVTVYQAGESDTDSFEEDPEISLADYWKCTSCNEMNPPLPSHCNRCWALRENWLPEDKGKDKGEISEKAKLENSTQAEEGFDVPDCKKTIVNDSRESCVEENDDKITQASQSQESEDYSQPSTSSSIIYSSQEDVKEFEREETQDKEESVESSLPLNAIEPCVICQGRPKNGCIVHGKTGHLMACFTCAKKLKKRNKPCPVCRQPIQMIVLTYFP
# T cruzi inh: T. cruzi replication inhibition; T. cruzi beta-gal in NIH3T3, luminescence, 90 h; inhibition, % (test concentration not listed); actives 1.4% (n = 300,000); AID 1885;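 active = mean inhibition across valid replicates above about 55%, limit read from the data; inconclusive = mean below that limit but half or more replicates reach it; inactive = mean below it, under half of replicates reach it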;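 also: signal also drops with host cell toxicity which is not excluded here; 0% = plate median of DMSO wells and 100% = zero luminescence signal; higher percent means less beta-gal luminescence so fewer parasites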
#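 assay system = mouse NIH/3T3 fibroblasts infected with β-gal-expressing T. cruzi Tulahuen C4 | input = 5,000 NIH/3T3 host cells per well | buffer or medium = DMEM plus 2% FBS | timing = 3 h host attachment, then at least 90 h co-culture | measured by = GalScreen luminescence, 60 min | evaluation = luminescence reflecting intracellular parasite burden, expressed as percent inhibition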
# CSC inhib: blocks cancer stem cells | actives 1.1% (n = 300,000) | cancer stem cell-like cells viability, luminescence | inhibition, % at 7.5 µM | AID 2717; in the data active = inhibition above about 75%; inconclusive = no clear call, values can overlap the other calls; tested in HMLE shEcad cells
# SKKanGAS inh: inhibitors of SKKanGAS S. pyogenes growth in kanamycin (SK-promoter or general growth effect). BacTiter-Glo, 6 h. actives 1.3% (n = 300,000). AID 1662. inhibition, % at 7.5 µM;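 active = mean replicate score, as percent of positive control median, at least 50; inconclusive = mean below 50 but one replicate at or above 50; inactive = mean and every replicate below 50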;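 also: strain carries kanamycin resistance gene driven by streptokinase promoter and grows in 40 µg/ml kanamycin; loss of luminescence reflects streptokinase promoter inhibition or plain growth inhibition; 0% = median of DMSO wells and 100% = positive control at its reference dose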
# Mdm2-MdmX conf: human Mdm2/MdmX binding inhibition, confirmed | shares compounds with Mdm2-MdmX inh | luminescent assay | inhibition, % at 8 µM | actives 55% (n = 10,000) | AID 489028; in the data active = inhibition above about 40%
# FLuc counter: counter-screen for Mdm2/MdmX inhibitors: full-length luciferase. SaOS-2 full-length luciferase counterscreen, luminescence. actives 77% (n = 6,200). shares compounds with Mdm2-MdmX inh. inhibition, % at 8 µM;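 active = mean inhibition at 8 µM reaching about 37%, which flags the compound as non-specific, limit read from the data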;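 also: p53-null SaOS-2 cells with luciferase driven by a doxycycline-inducible promoter; compound on cells about two nights before reading with doxycycline added after day one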
# Active calls of the source: *; ? = inconclusive; nt = no result shown. Rows were chosen to be rich in hits. Some 5.4% of all compounds tested hit in one or more screens of this group.
SMILES,aSyn UTR inh,Mdm2-MdmX inh,T cruzi inh,CSC inhib,SKKanGAS inh,Mdm2-MdmX conf,FLuc counter
O=C(Nc1ccc(Cl)cc1)Nc1ccc(N2CCCC2)c(S(=O)(=O)Nc2ccccc2Cl)c1,34.7,95.8*,47.4,2.3,4.0,90.2*,24.0
O=C(O)c1ccc(Nc2cc(Cl)c3nonc3c2[N+](=O)[O-])cc1,-37.0,-20.9,1.5,-0.8,-30.3,nt,nt
COc1cc2c(cc1OC)CN(C(=O)/C=C/c1cccs1)CC2,30.6,65.5*,-23.4,57.4,-6.8,62.2*,59.1*
CC1=CC(C)(C)Nc2ccc(OC(=O)CN3C(=O)c4ccccc4C3=O)cc21,12.8,96.6*,5.6,14.2,-2.0,26.0,12.6
CCCCn1c(O)c(N=NC(=O)c2ccncc2)c2cc(Br)ccc21,2.9,64.0*,16.0,51.3,83.4*,40.2*,63.3*
CCC1(CC)NC(=O)N(CC(=O)OCC(=O)Nc2cc(OC)ccc2OC)C1=O,nt,-4.3,nt,nt,nt,nt,nt
O=C(Nc1cccc(Cl)c1)Nc1ccc(Br)cc1F,-114.6,81.5*,?,nt,22.4,80.0*,54.8*
Cc1ccc(C)c(C(=O)CN2C(=O)c3ccccc3S2(=O)=O)c1,42.1,67.5*,-4.0,-4.7,16.5,59.5*,99.6*
CC(=O)c1c(C)[nH]c(C(=O)Nc2nc(-c3ccc(-c4ccccc4)cc3)cs2)c1C,-35.2,87.5*,69.4*,49.7,52.0*,43.9*,100.2*
CCC(/C=C1\Sc2ccc(OC)cc2N1CCO)=C\c1sc2ccc(OC)cc2[n+]1CCO,nt,72.4*,nt,10.6,nt,21.8,nt
Cc1cccc(N2CCN(S(=O)(=O)c3cc(-c4cc(C)no4)ccc3C)CC2C)c1 (stereo not given),11.4,50.4*,25.3,52.9,-2.9,53.8*,37.9*
CC(CCc1ccco1)NC(=O)Cn1ncc2c1-c1ccccc1OC2 (stereo not given),12.2,3.6,0.2,-12.9,-0.2,nt,nt
O=C(NCCCn1ccnc1)Nc1ccc2c(c1)OCO2,-106.7,0.2,6.1,6.2,-1.1,nt,nt
O=C(Nc1ccccc1)C1=C[C@H](C2CCCCC2)C[C@H](OCc2ccc(CO)cc2)O1,-0.2,36.6,20.1,42.0,12.4,nt,nt
CC(C)(C)NC(=O)NC(=O)CN1CCN(C(c2ccccc2)c2ccccc2)CC1,7.8,7.9,13.0,0.7,nt,nt,nt
COc1ccccc1N(C(=O)Cn1nnc(-c2ccc(C)o2)n1)C(C(=O)NC1CCCC1)c1ccncc1 (stereo not given),6.6,4.7,-4.9,-33.5,-4.3,nt,nt
Cc1ccc(-c2c3c(nc4sc(C(N)=O)c(N)c24)CCC3)cc1,-51.6,55.6*,17.5,-8.3,2.5,55.5*,47.0*
N#CC1=C(c2ccccc2)/C(=C/c2ccccc2)OC1=O,19.6,100.3*,2.4,-6.3,56.8*,75.4*,49.2*
O=C(OCc1cc(=O)n2c(n1)sc1ccccc12)c1ccc(O)cc1,-44.9,-23.0,5.6,-1.1,4.3,nt,nt
Cc1nc2c(sc(=S)n2Cc2ccco2)c(=O)n1CC(=O)Nc1ccc(F)cc1,30.5,52.3*,4.1,0.3,10.7,20.9,nt
COC(=O)C1=C(C(=O)OC)[C@@H]2N(Cc3ccccc3)c3ccccc3[C@@]23C[C@@H](C(=O)OC)N(C(C)=O)C3=N1,1.0,-12.3,-14.6,7.0,5.5,nt,nt
COc1ccc(N2CCN(C(=O)COC(=O)Cc3c(F)cccc3Cl)CC2)cc1,-9.6,-3.1,-1.5,-7.8,-5.5,nt,nt
CCCN(CCC)c1nc(-c2ccccn2)nc2ccccc12,-45.3,83.1*,58.3*,34.4,97.3*,84.7*,24.6
Cc1nn(-c2ccccc2)c(Cl)c1/C=C1\SC(=S)NC1=O,20.0,26.8,-20.1,nt,33.8,nt,nt
CCc1ccc(Nc2n[n+](-c3ccccc3)c(/C=C/c3ccccc3)s2)cc1,-169.2,52.2*,36.2,13.4,-3.7,-31.4,nt
SMILES,aSyn UTR inh,Mdm2-MdmX inh,T cruzi inh,CSC inhib,SKKanGAS inh,Mdm2-MdmX conf,FLuc counter
CCOC(=O)/C=c1\s/c(=C\c2ccc(C(F)(F)F)cc2)c(=O)n1CC(=O)NCc1ccco1,-21.6,75.7*,-20.0,15.4,2.7,31.4,nt
Cc1ccc2c(c1)N(CC(=O)N1CCCCC1C)C(=O)CO2 (stereo not given),11.1,-4.1,-3.0,nt,1.5,nt,nt
O=C(Nc1nnc(N2CCCCCC2)s1)c1cc(-c2ccc(Br)cc2)on1,-20.1,-1.4,1.7,56.0,26.4,nt,nt
O=C(O)c1ccccc1OC(C(=O)Nc1cc(Cl)cc(Cl)c1)c1ccccc1 (stereo not given),44.4,76.5*,20.8,6.8,10.6,25.8,nt
O=c1cc(O)c2sc(Nc3ccc(Cl)c(F)c3)nc2[nH]1,-1.0,71.6*,-3.4,19.5,15.4,55.5*,44.8*
CC[C@]12c3[nH]c4ccc(Cl)cc4c3CCN1C(=O)[C@@H](CC(=O)NCc1cccc(C(F)(F)F)c1)C[C@@H]2C(=O)N1CCN(C(=O)c2ccco2)CC1,nt,58.3*,nt,nt,nt,10.5,nt
O=C(Nc1nc(-c2ccccn2)cs1)C1CCCC1,-96.8,-19.7,-17.6,8.5,-1.8,nt,nt
CCOc1ccc2[nH]c(=O)c(CN(CCN3CCCC3)C(=S)Nc3ccccc3OCC)cc2c1,-4.0,100.3*,12.8,-15.5,4.2,16.6,nt
CN(C)CCCNC(=O)c1ccc(Cl)c(S(=O)(=O)N2CCCCCC2)c1,nt,11.4,nt,27.3,nt,nt,nt
CCN1C(=NCCc2ccc(Br)cc2)N[C@@H](c2ccccc2)[C@H](C(=O)OC)[C@H]1C,nt,52.0*,nt,25.6,nt,14.0,nt
CCSc1nnc(CNC(=O)C23CC4CC(CC(C4)C2)C3)n1C1CCCCC1,-13.2,24.5,15.0,2.2,3.6,nt,nt
CCOc1ccc2ccccc2c1C(=O)N1CCN(c2ccccc2)CC1,7.2,57.6*,-32.1,nt,-2.9,54.1*,50.8*
COCCCC1CCN(C(=O)C2CCC(=O)N(Cc3cccc(F)c3)C2)CC1 (stereo not given),14.9,-0.1,-0.8,-7.7,-2.0,nt,nt
CCOc1ccc(CCNC(=O)COC(=O)c2cccc(S(=O)(=O)N3CCOCC3)c2)cc1OCC,0.2,2.9,-2.2,-12.6,-2.2,nt,nt
COc1ccc(Nc2nc3ccc(OC)cc3s2)cc1,-119.7,-35.2,0.6,nt,-3.1,nt,nt
Cn1c(=O)c2c(nc(CN3CCC(C(N)=O)CC3)n2Cc2c(F)cccc2Cl)n(C)c1=O,-21.7,-36.0,3.4,-4.3,4.8,nt,nt
Oc1ccc(Cl)cc1-c1cc(-c2ccccc2Cl)[nH]n1,-158.3,0.4,8.9,44.0,2.7,nt,nt
Cc1cccc(CN2CCN(C(=O)CCl)CC2)c1,-16.5,63.7*,7.3,9.4,-1.2,17.5,nt
Cc1cccn2c(=O)c3cc(C(=O)NCCc4ccccc4)c(=N)n(CC4CCCO4)c3nc12 (stereo not given),-44.5,71.5*,32.3,-4.2,-3.0,36.6,nt

# Screens (PubChem)
